Test results as given in ChEMBL document CHEMBL1152771, “Identification of Shc Src homology 2 domain-binding peptoid-peptide hybrids” (J Med Chem, 2009).
*1 amine or outer side, *2 acyl side, *3 side chain or, on linkers, in order; H or OH if unused. Where a SMILES comes first, the peptide text is derived from it. [ ]: non-standard residue; d: D form. The star is where a group is joined. X2 = O=C(c1cc(N=C=S)ccc1-c1c2ccc(=O)cc-2oc2cc(O)ccc12)*; Gly(N-but-3-enyl) = O=C(CN(CCC=[*:3])[*:1])[*:2]; X5 = C=CCN([C@@H](CC(C)C)C(=O)[*:2])[*:1]; pY = N[C@@H](Cc1ccc(OP(=O)(O)O)cc1)C(=O)O; 3Amb = NCc1cccc(C(=O)O)c1; NH(but-3-enyl) = C=CCCN*; Ahx = NCCCCCC(=O)O; Ava = NCCCCC(=O)O; GABA = NCCCC(=O)O; NHAllyl = C=CCN*

The compounds below were run against T1, SHC-transforming protein 1 (Homo sapiens, UniProt P29353) (assay: Displacement of FITC-tagged NH-(CH2)4-CO-phospho-tyrosine-glutamine-glycine-leucine-serine-amide from Shc Src homology 2 domain by fluorescence anisotropy competition assay).
T1 sequence (P29353 whole entry): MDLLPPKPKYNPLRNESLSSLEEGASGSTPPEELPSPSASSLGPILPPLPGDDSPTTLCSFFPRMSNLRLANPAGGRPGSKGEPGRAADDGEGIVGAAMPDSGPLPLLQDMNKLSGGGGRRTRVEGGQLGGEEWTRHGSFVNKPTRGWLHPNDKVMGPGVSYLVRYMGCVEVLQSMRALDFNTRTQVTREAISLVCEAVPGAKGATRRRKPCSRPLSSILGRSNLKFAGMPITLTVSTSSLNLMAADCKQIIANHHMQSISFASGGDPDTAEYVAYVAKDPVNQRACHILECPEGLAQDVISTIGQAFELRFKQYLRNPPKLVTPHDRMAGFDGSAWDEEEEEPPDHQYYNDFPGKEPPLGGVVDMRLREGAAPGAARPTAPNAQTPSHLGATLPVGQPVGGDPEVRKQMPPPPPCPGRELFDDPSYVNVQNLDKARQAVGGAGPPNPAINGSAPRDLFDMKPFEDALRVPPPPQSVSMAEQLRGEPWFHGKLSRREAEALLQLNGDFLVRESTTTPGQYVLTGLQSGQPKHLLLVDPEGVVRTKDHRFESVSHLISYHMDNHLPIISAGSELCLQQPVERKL
Procedure, shortened: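 Competition FA: preformed complex of 2 μM Shc SH2 domain protein and 10 nM FITC reference peptide in 10 mM HEPES, 150 mM NaCl pH 7.5 with 10% (v/v) DMSO; unlabeled competitors serially diluted from 500 μM. Excitation 485 nm, parallel/perpendicular emission 535 nm. Fractional binding from anisotropy; IC50 where spline (order three, three knots) reached one half.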

Point of comparison: `CCC#CCN(CC(=O)N[C@@H](CC(C)C)C(N)=O)C(=O)[C@H](CCC(N)=O)NC(=O)[C@H](Cc1ccc(OP(=O)(O)O)cc1)NC(C)=O`, IC50 17 µM. Against it:
- C=CCNC(=O)[C@H](CC(C)C)N(CC=C)C(=O)CNC(=O)[C@H](CCC(N)=O)NC(=O)[C@H](Cc1ccc(OP(=O)(O)O)cc1)NC(C)=O — 4.8-fold higher, 81 µM
- CC(=O)N[C@@H](Cc1ccc(OP(=O)(O)O)cc1)C(=O)N[C@@H](CCC(N)=O)C(=O)N(CCCC(C)C)CC(=O)N[C@@H](CC(C)C)C(N)=O — 1.7-fold higher, 29 µM
- CC#CCN(CC(=O)N[C@@H](CC(C)C)C(N)=O)C(=O)[C@H](CCC(N)=O)NC(=O)[C@H](Cc1ccc(OP(=O)(O)O)cc1)NC(C)=O — 4.9-fold higher, 83 µM
- CC(=O)N[C@@H](Cc1ccc(OP(=O)(O)O)cc1)C(=O)N[C@@H](CCC(N)=O)C(=O)N(CCCCC#N)CC(=O)N[C@@H](CC(C)C)C(N)=O — 2.6-fold higher, 44 µM
- CCSCCN(CC(=O)N[C@@H](CC(C)C)C(N)=O)C(=O)[C@H](CCC(N)=O)NC(=O)[C@H](Cc1ccc(OP(=O)(O)O)cc1)NC(C)=O — 2-fold higher, 34 µM
- CC(=O)N[C@@H](Cc1ccc(OP(=O)(O)O)cc1)C(=O)N[C@@H](CCC(N)=O)C(=O)N(CCCC(F)(F)F)CC(=O)N[C@@H](CC(C)C)C(N)=O — within 1.5-fold, 23 µM
- C=CCCCN(CC(=O)N[C@@H](CC(C)C)C(N)=O)C(=O)[C@H](CCC(N)=O)NC(=O)[C@H](Cc1ccc(OP(=O)(O)O)cc1)NC(C)=O — within 1.5-fold, 16 µM
- C=CCCCCN(CC(=O)N[C@@H](CC(C)C)C(N)=O)C(=O)[C@H](CCC(N)=O)NC(=O)[C@H](Cc1ccc(OP(=O)(O)O)cc1)NC(C)=O — within 1.5-fold, 14 µM
- CC(=O)N[C@@H](Cc1ccc(OP(=O)(O)O)cc1)C(=O)N[C@@H](CCC(N)=O)C(=O)N(CCCCF)CC(=O)N[C@@H](CC(C)C)C(N)=O — 2.4-fold higher, 40 µM
- C=CCNC(=O)[C@H](CC(C)C)NC(=O)CNC(=O)[C@H](CCC(N)=O)NC(=O)[C@H](Cc1ccc(OP(=O)(O)O)cc1)N(CC=C)C(C)=O — 26-fold higher, 450 µM
- C=CCNC(=O)[C@H](CO)NC(=O)[C@H](CC(C)C)N(CC=C)C(=O)CNC(=O)[C@H](CCC(N)=O)NC(=O)[C@H](Cc1ccc(OP(=O)(O)O)cc1)NC(C)=O (Ac-[pY]QG[X5]S-NHAllyl) — 21-fold higher, 353 µM
- C=CCCNC(=O)[C@H](CO)NC(=O)[C@H](CC(C)C)NC(=O)CN(CCC=C)C(=O)[C@H](CCC(N)=O)NC(=O)[C@H](Cc1ccc(OP(=O)(O)O)cc1)NC(C)=O (Ac-[pY]Q[Gly(N-but-3-enyl)]LS-{NH(but-3-enyl)}) — 2.1-fold lower, 8 µM
- C=CCNC(=O)[C@H](CO)NC(=O)[C@H](CC(C)C)NC(=O)CNC(=O)[C@H](CCC(N)=O)NC(=O)[C@H](Cc1ccc(OP(=O)(O)O)cc1)N(CC=C)C(C)=O (HELM PEPTIDE1{[ac].[C=CCN([C@@H](Cc1ccc(OP(=O)(O)O)cc1)C(=O)[*:2])[*:1]].Q.G.L.S.[C=CCN[*:1]]}$$$$V2.0) — 2.4-fold higher, 41 µM
- CC(=O)N[C@@H](Cc1ccc(OP(=O)(O)O)cc1)C(=O)N[C@@H](CCC(N)=O)C(=O)NCC(=O)N[C@@H](CC(C)C)C(N)=O (HELM PEPTIDE1{[ac].[O=C([C@H](Cc1ccc(OP(=O)(O)O)cc1)N[*:1])[*:2]].Q.G.L.[am]}$$$$V2.0) — 15-fold higher, 248 µM
- C=CCN(CC(=O)N[C@@H](CC(C)C)C(N)=O)C(=O)[C@H](CCC(N)=O)NC(=O)[C@H](Cc1ccc(OP(=O)(O)O)cc1)NC(C)=O (HELM PEPTIDE1{[ac].[O=C([C@H](Cc1ccc(OP(=O)(O)O)cc1)N[*:1])[*:2]].Q.[C=CCN(CC(=O)[*:2])[*:1]].L.[am]}$$$$V2.0) — 1.6-fold higher, 26.6 µM
- CC(=O)N[C@@H](Cc1ccc(OP(=O)(O)O)cc1)C(=O)N[C@@H](CCC(N)=O)C(=O)N(CCC(C)C)CC(=O)N[C@@H](CC(C)C)C(N)=O (HELM PEPTIDE1{[ac].[O=C([C@H](Cc1ccc(OP(=O)(O)O)cc1)N[*:1])[*:2]].Q.[CC(C)CCN(CC(=O)[*:2])[*:1]].L.[am]}$$$$V2.0) — the same, 17 µM
- CCCN(CC(=O)N[C@@H](CC(C)C)C(N)=O)C(=O)[C@H](CCC(N)=O)NC(=O)[C@H](Cc1ccc(OP(=O)(O)O)cc1)NC(C)=O (HELM PEPTIDE1{[ac].[O=C([C@H](Cc1ccc(OP(=O)(O)O)cc1)N[*:1])[*:2]].Q.[CCCN(CC(=O)[*:2])[*:1]].L.[am]}$$$$V2.0) — 1.5-fold higher, 25.7 µM
- CCN(CC(=O)N[C@@H](CC(C)C)C(N)=O)C(=O)[C@H](CCC(N)=O)NC(=O)[C@H](Cc1ccc(OP(=O)(O)O)cc1)NC(C)=O (HELM PEPTIDE1{[ac].[O=C([C@H](Cc1ccc(OP(=O)(O)O)cc1)N[*:1])[*:2]].Q.[CCN(CC(=O)[*:2])[*:1]].L.[am]}$$$$V2.0) — within 1.5-fold, 19 µM
- CCOCCN(CC(=O)N[C@@H](CC(C)C)C(N)=O)C(=O)[C@H](CCC(N)=O)NC(=O)[C@H](Cc1ccc(OP(=O)(O)O)cc1)NC(C)=O (HELM PEPTIDE1{[ac].[O=C([C@H](Cc1ccc(OP(=O)(O)O)cc1)N[*:1])[*:2]].Q.[CCOCCN(CC(=O)[*:2])[*:1]].L.[am]}$$$$V2.0) — 1.9-fold higher, 33 µM
- COCCN(CC(=O)N[C@@H](CC(C)C)C(N)=O)C(=O)[C@H](CCC(N)=O)NC(=O)[C@H](Cc1ccc(OP(=O)(O)O)cc1)NC(C)=O (HELM PEPTIDE1{[ac].[O=C([C@H](Cc1ccc(OP(=O)(O)O)cc1)N[*:1])[*:2]].Q.[COCCN(CC(=O)[*:2])[*:1]].L.[am]}$$$$V2.0) — 3.3-fold higher, 56 µM
- CC(=O)N[C@@H](Cc1ccc(OP(=O)(O)O)cc1)C(=O)N[C@@H](CCC(N)=O)C(=O)N(CC(=O)N[C@@H](CC(C)C)C(N)=O)Cc1ccccc1 (HELM PEPTIDE1{[ac].[O=C([C@H](Cc1ccc(OP(=O)(O)O)cc1)N[*:1])[*:2]].Q.[O=C(CN(Cc1ccccc1)[*:1])[*:2]].L.[am]}$$$$V2.0) — within 1.5-fold, 18.9 µM

`CC(=O)NCCCCC(=O)N[C@@H](Cc1ccc(OP(=O)(O)O)cc1)C(=O)N[C@@H](CCC(N)=O)C(=O)NCC(=O)N[C@@H](CC(C)C)C(=O)N[C@@H](CO)C(N)=O` (HELM PEPTIDE1{[ac].[O=C(CCCCN[*:1])[*:2]].[O=C([C@H](Cc1ccc(OP(=O)(O)O)cc1)N[*:1])[*:2]].Q.G.L.S.[am]}$$$$V2.0) gave a Kd of 158 µM.

These compounds were tested against T1, SHC-transforming protein 1 (assay: Binding affinity to Shc Src homology 2 domain by fluorescence anisotropy).
Procedure, shortened: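 Direct binding: 5 nM N-terminal fluorescein-labelled peptide in 10 mM HEPES, 150 mM NaCl pH 7.5 with 10% (v/v) DMSO; Shc SH2 protein serially diluted from 100 μM. Excitation 485 nm, parallel and perpendicular emission at 535 nm. Kd from fitting anisotropy versus protein concentration to a single-site binding model.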

Point of comparison: `CC(C)C[C@H](NC(=O)CNC(=O)[C@H](CCC(N)=O)NC(=O)[C@H](Cc1ccc(OP(=O)(O)O)cc1)NC(=O)[C@H](CC(C)C)NC(=O)CCCNC(=O)c1cc(N=C=S)ccc1-c1c2ccc(=O)cc-2oc2cc(O)ccc12)C(=O)N[C@@H](CO)C(N)=O` ({X2-GABA}-L[pY]QGLS-NH2), Kd 8.6 µM. Against it:
- CC(C)C[C@H](NC(=O)CNC(=O)[C@H](CCC(N)=O)NC(=O)[C@H](Cc1ccc(OP(=O)(O)O)cc1)NC(=O)c1cc(N=C=S)ccc1-c1c2ccc(=O)cc-2oc2cc(O)ccc12)C(=O)N[C@@H](CO)C(N)=O (HELM PEPTIDE1{[O=C(c1cc(N=C=S)ccc1-c1c2ccc(=O)cc-2oc2cc(O)ccc12)[*:2]].[O=C([C@H](Cc1ccc(OP(=O)(O)O)cc1)N[*:1])[*:2]].Q.G.L.S.[am]}$$$$V2.0) — within 1.5-fold, 12.4 µM
- CC(C)C[C@H](NC(=O)CNC(=O)[C@H](CCC(N)=O)NC(=O)[C@H](Cc1ccc(OP(=O)(O)O)cc1)NC(=O)[C@H](CC(C)C)NC(=O)CCNC(=O)c1cc(N=C=S)ccc1-c1c2ccc(=O)cc-2oc2cc(O)ccc12)C(=O)N[C@@H](CO)C(N)=O (HELM PEPTIDE1{[O=C(c1cc(N=C=S)ccc1-c1c2ccc(=O)cc-2oc2cc(O)ccc12)[*:2]].[bAla].L.[O=C([C@H](Cc1ccc(OP(=O)(O)O)cc1)N[*:1])[*:2]].Q.G.L.S.[am]}$$$$V2.0) — within 1.5-fold, 7.6 µM
- CC(C)C[C@H](NC(=O)CNC(=O)[C@H](CCC(N)=O)NC(=O)[C@H](Cc1ccc(OP(=O)(O)O)cc1)NC(=O)CCNC(=O)c1cc(N=C=S)ccc1-c1c2ccc(=O)cc-2oc2cc(O)ccc12)C(=O)N[C@@H](CO)C(N)=O (HELM PEPTIDE1{[O=C(c1cc(N=C=S)ccc1-c1c2ccc(=O)cc-2oc2cc(O)ccc12)[*:2]].[bAla].[O=C([C@H](Cc1ccc(OP(=O)(O)O)cc1)N[*:1])[*:2]].Q.G.L.S.[am]}$$$$V2.0) — 7.9-fold lower, 1.09 µM
- CC(C)C[C@H](NC(=O)CNC(=O)[C@H](CCC(N)=O)NC(=O)[C@H](Cc1ccc(OP(=O)(O)O)cc1)NC(=O)c1cccc(CNC(=O)c2cc(N=C=S)ccc2-c2c3ccc(=O)cc-3oc3cc(O)ccc23)c1)C(=O)N[C@@H](CO)C(N)=O ({X2-3Amb}-[pY]QGLS-NH2) — 1.7-fold lower, 5 µM
- CC(C)C[C@H](NC(=O)CNC(=O)[C@H](CCC(N)=O)NC(=O)[C@H](Cc1ccc(OP(=O)(O)O)cc1)NC(=O)CCCCCNC(=O)c1cc(N=C=S)ccc1-c1c2ccc(=O)cc-2oc2cc(O)ccc12)C(=O)N[C@@H](CO)C(N)=O ({X2-Ahx}-[pY]QGLS-NH2) — 1.8-fold lower, 4.7 µM
- CC(C)C[C@H](NC(=O)CNC(=O)[C@H](CCC(N)=O)NC(=O)[C@H](Cc1ccc(OP(=O)(O)O)cc1)NC(=O)[C@H](CC(C)C)NC(=O)CCCCNC(=O)c1cc(N=C=S)ccc1-c1c2ccc(=O)cc-2oc2cc(O)ccc12)C(=O)N[C@@H](CO)C(N)=O ({X2-Ava}-L[pY]QGLS-NH2) — within 1.5-fold, 8.9 µM
- CC(C)C[C@H](NC(=O)CNC(=O)[C@H](CCC(N)=O)NC(=O)[C@H](Cc1ccc(OP(=O)(O)O)cc1)NC(=O)CCCCNC(=O)c1cc(N=C=S)ccc1-c1c2ccc(=O)cc-2oc2cc(O)ccc12)C(=O)N[C@@H](CO)C(N)=O ({X2-Ava}-[pY]QGLS-NH2) — 25-fold lower, 0.35 µM
